Experimental data: publication PMC7033594 (iScience, 2020)
Each block holds one molecule with its values, some of them ahead of it.

What was measured:
PLC activity = PLC activity in seedlings after ABA treatment; type: in vivo, Arabidopsis; settings: 50 μM ABA for 24 h
Method in brief: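 Ten-day-old seedlings grown on MS agar were incubated 24 h in the dark in liquid half-strength MS with or without 50 µM ABA. PLC activity in seedling extracts was measured in triplicate with the EnzCheck direct PLC kit. Fluorescence was normalised to the kit's Bacillus cereus PC-PLC. Groups were compared by one-way ANOVA with Tukey's test.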

[1] = tested on: PI(4,5)P2 biosensor in Arabidopsis suspension cells; test: PI; type: cell-based; settings: 50 µM ABA for 24h
full-length AtTSPO [2] = target: T1, full-length AtTSPO (Arabidopsis thaliana, UniProt O82245); test: Microscale thermophoresis, PI; type: binding
T1 sequence (O82245 1-196): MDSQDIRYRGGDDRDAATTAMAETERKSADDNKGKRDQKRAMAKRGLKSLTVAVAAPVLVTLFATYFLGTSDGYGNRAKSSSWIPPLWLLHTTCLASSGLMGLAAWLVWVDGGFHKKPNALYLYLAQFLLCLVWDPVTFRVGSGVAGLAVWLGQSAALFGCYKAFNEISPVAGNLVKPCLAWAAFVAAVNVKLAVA
Method in brief: (§1)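 Microscale thermophoresis used His-tag labelling with RED-tris-NTA. Full-length or N-terminally truncated 10His protein from yeast was titrated against a PI(4,5)P2 concentration gradient in 50 mM Tris pH 8.0, 200 mM NaCl, 10% glycerol, 2% DDM and protease inhibitors. Laser power was 10, 20 or 40%. Values are mean ± SD of three experiments, with Kd from non-linear regression.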

[3] = target: T2, AtTSPO-PIP2;7 interaction (Arabidopsis thaliana, UniProt O82245); test: Microscale thermophoresis of YFP-PIP2; type: binding; settings: 50 μM lipid in trans
T2 sequence (O82245 1-196): T1 sequence (O82245 1-196)
T2 sequence (P93004 1-280 partner): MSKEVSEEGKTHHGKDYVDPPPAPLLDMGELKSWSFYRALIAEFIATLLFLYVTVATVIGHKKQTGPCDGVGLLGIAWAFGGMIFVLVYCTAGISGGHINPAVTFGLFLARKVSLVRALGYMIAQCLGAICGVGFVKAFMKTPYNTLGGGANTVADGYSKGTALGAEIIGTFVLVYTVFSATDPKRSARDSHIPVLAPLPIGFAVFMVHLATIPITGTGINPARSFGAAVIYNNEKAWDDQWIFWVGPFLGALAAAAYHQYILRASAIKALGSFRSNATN
Method in brief: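 The aquaporin (mVenus-tagged YFP-PIP2;7) was a DDM-solubilised microsomal fraction from transgenic Arabidopsis seedlings. It was titrated against a range of AtTSPO concentrations, with 50 µM PI(4,5)P2, phosphatidylcholine, or no lipid added. Buffer was 50 mM Tris pH 8.0, 200 mM NaCl, 10% glycerol, 2% DDM. YFP was read through the green filter. Normalised data from three experiments (mean ± SD) were fitted by non-linear regression.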

mTSPO = mTSPO (Mus musculus, UniProt P50637); test: Protein-lipid overlay with purified mouse TSPO; type: binding
Sequence of mTSPO (P50637 whole entry): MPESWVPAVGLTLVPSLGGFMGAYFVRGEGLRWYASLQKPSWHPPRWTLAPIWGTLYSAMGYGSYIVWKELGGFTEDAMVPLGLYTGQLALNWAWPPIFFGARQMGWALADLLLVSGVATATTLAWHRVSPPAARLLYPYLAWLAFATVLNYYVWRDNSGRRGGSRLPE
Method in brief: (§2)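 Lipids were spotted on nitrocellulose and air-dried 1 h: PA from CHCl3, and PI3P, PI4P and PI(4,5)P2 from 2% DDM. Commercial PIP strips were also used. Membranes were blocked in 3% BSA in TBS-Tween, incubated with purified protein in blocking buffer for 3 h at room temperature, then probed with primary and HRP secondary antibodies and developed by ECL.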

full-length AtTSPO [4] = target: T1, full-length AtTSPO; test: Protein-lipid overlay; type: binding
Method in brief: as §2

AtTSPO^Nter [5] = target: T3, AtTSPO^Nter (Arabidopsis thaliana, UniProt O82245); test: Protein-lipid overlay with purified AtTSPO N-terminal peptide; type: binding
T3 sequence (O82245 1-49): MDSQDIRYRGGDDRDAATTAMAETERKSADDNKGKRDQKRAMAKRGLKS
Method in brief: as §2

AtTSPO^ΔN [6] = target: T4, AtTSPO^ΔN (Arabidopsis thaliana, UniProt O82245); test: Microscale thermophoresis, PI; type: binding; settings: RED-tris-NTA label
T4 sequence (O82245 42-196): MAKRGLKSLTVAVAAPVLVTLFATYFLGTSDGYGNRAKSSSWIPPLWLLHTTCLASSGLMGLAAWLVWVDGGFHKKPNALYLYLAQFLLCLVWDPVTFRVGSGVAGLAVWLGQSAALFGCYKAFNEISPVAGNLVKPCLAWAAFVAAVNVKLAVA
Method in brief: as §1

AtTSPO^Nter [7] = target: T3, AtTSPO^Nter; test: NMR 1H-15N HSQC titration of AtTSPO^Nter with lipids; type: binding
full-length AtTSPO [8] = target: T1, full-length AtTSPO; test: Microscale thermophoresis, phosphatidic acid titrated against full-length AtTSPO; type: binding; settings: protein labeled with NT-647-NHS, non-linear fitting
Method in brief: (§3)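 Microscale thermophoresis was run on a Monolith NT115. Lysine residues of yeast-derived full-length protein or bacterially expressed N-terminal peptide were labelled with NT-647-NHS. Labelled protein was titrated against a PA concentration gradient in 50 mM Tris pH 8.0, 200 mM NaCl, 10% glycerol, 2% DDM and protease inhibitors. LED power was 100%. Kd came from non-linear fitting of normalised fluorescence.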

[9] = target: T5, N-terminal peptide (AtTSPO^Nter) (Arabidopsis thaliana, UniProt O82245); type: binding; settings: thermophoresis; peptide labeled with NT-647-NHS; non-linear fitting
T5 sequence (O82245 1-49): T3 sequence (O82245 1-49)
Method in brief: as §3

AtTSPO^ΔN [10] = target: T4, AtTSPO^ΔN; test: Membrane-spotted PA gradient / PA pull-down with AtTSPO^ΔN; type: binding; settings: membrane-spotted gradient of PA
Method in brief: as §2

Molecule: CC1=CC(=O)CC(C)(C)[C@@]1(O)/C=C/C(C)=C\C(=O)O [ABA, abscisic acid]
effect on PLC activity (PLC activity; KO TSPO seedlings): no effect | increase of PLC activity (PLC activity; OE TSPO seedlings): ~4 fold | enhancement of PLC activity compared with untreated samples (PLC activity; WT seedlings): ~20% | effect on PLC activity (PLC activity; seedlings overexpressing N-terminally truncated AtTSPO): no effect | distribution of the PI(4,5)P2 biosensor [1]: partial redistribution of the PI(4,5)P2 biosensor from the PM to the cytosol

Molecule: PI3P
binding to mTSPO (mTSPO): bind | binding to purified full-length AtTSPO (full-length AtTSPO [4]): could bind | binding to N-terminal peptide of AtTSPO (AtTSPO^Nter [5]): could bind

Molecule: phosphatidic acid [PA]
Kd (full-length AtTSPO [8]): 2100 µM | Kd [9]: 3300 µM | binding to AtTSPO^ΔN (AtTSPO^ΔN [10]): could not bind | binding to purified full-length AtTSPO (full-length AtTSPO [4]): bound

Molecule: phosphatidylcholine [PC]
AtTSPO and Venus-PIP2;7 interaction [3]: no interaction

Molecule: phosphatidylserine [PS]
binding to purified full-length AtTSPO (full-length AtTSPO [4]): bound

Second part, led by results:

Kd (full-length AtTSPO [2]): 2300 ± 700 µM | binding to mTSPO (mTSPO): did not bind | binding to purified full-length AtTSPO (full-length AtTSPO [4]): could bind | binding to N-terminal peptide of AtTSPO (AtTSPO^Nter [5]): could bind | binding to AtTSPO^ΔN (AtTSPO^ΔN [6]): no binding was observed | Kd (AtTSPO^Nter [7]): ~150 µM
Molecule: CCCCCCCC/C=C\CCCCCCCC(=O)OC[C@H](COP(=O)(O)O[C@@H]1[C@H](O)[C@H](O)[C@@H](OP(=O)(O)O)[C@H](OP(=O)(O)O)[C@H]1O)OC(=O)CCCCCCC/C=C\CCCCCCCC [PI(4,5)P2, 1,2-dioleoyl-sn-glycero-3-phospho-(1’-myo-inositol-4’,5’-bisphosphate)]
AtTSPO and Venus-PIP2;7 interaction [3]: clearly indicating a protein-protein interaction

binding to purified full-length AtTSPO (full-length AtTSPO [4]): could bind | binding to N-terminal peptide of AtTSPO (AtTSPO^Nter [5]): could bind
Molecule: PI4P

binding to purified full-length AtTSPO (full-length AtTSPO [4]): could bind | binding to N-terminal peptide of AtTSPO (AtTSPO^Nter [5]): could bind
Molecule: PI5P

binding to purified full-length AtTSPO (full-length AtTSPO [4]): bound all tested PIs except PI(3,4)P2
Molecule: PI(3,4)P2
